{"source": "ChEMBL document CHEMBL1124862", "about": "(J Med Chem, 1990)", "key": {"[1]": {"target": "T1, 5-hydroxytryptamine receptor 1A (Rattus norvegicus, UniProt P19327)", "T1 sequence (P19327 whole entry)": "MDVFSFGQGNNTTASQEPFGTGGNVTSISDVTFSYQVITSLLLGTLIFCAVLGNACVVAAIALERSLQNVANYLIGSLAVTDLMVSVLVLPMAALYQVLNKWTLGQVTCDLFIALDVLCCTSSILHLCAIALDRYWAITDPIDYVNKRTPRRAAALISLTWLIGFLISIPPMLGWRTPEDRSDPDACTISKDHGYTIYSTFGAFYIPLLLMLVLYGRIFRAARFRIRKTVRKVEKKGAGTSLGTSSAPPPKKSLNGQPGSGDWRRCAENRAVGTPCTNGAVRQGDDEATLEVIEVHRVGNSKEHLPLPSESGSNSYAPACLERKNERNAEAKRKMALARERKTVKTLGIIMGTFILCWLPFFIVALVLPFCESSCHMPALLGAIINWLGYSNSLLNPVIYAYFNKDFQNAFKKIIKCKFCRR", "experiment": "Displacement of [3H]8-OH-DPAT from rat cortex 5-hydroxytryptamine 1A receptor"}, "[2]": {"target": "T2, 5-hydroxytryptamine receptor 1B (Rattus norvegicus, UniProt P28564)", "T2 sequence (P28564 whole entry)": "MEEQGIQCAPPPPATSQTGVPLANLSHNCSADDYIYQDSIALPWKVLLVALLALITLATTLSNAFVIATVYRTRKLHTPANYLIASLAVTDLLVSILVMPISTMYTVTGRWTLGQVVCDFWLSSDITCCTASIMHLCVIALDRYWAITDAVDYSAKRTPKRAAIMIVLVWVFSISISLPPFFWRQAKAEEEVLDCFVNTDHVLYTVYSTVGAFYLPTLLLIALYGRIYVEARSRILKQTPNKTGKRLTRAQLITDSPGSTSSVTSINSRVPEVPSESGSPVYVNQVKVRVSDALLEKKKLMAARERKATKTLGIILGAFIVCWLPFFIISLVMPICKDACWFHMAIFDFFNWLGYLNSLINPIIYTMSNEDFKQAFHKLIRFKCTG", "experiment": "Inhibitory activity against 5-hydroxytryptamine 1B receptor of rat cortex using [3H]5-HT", "in_short": "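Competition binding in rat cortex membranes, using the radioligand named in each line at a concentration of approximately its K_D.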"}, "[3]": {"target": "Serotonin 2 (5-HT2) receptor (Rattus norvegicus, UniProt P30994+P08909+P14842)", "experiment": "Compound was evaluated for its inhibitory activity against 5-hydroxytryptamine 2 receptor of rat anterior cortex using [3H]ketanserin as the radioligand"}, "[4]": {"target": "T2, 5-hydroxytryptamine receptor 1B", "experiment": "Inhibitory activity against 5-hydroxytryptamine 1B receptor of rat cortex using [3H]5-HT as the radioligand."}, "[5]": {"target": "5-HT1A receptor (Cavia porcellus, UniProt A0A286Y074)", "experiment": "Inhibition of Forskolin-stimulated adenylate cyclase activity against 5-hydroxytryptamine 1A receptor of guinea pig hippocampus", "type": "functional, tissue-based", "in_short": "(§1)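 Washed membranes came from guinea pig hippocampus, rat substantia nigra or guinea pig substantia nigra. They were incubated at 30 °C with [α-³²P]ATP, 3 μM forskolin and varying agonist concentrations. The reaction was stopped with 3% SDS. [³²P]cAMP was isolated by two-column chromatography and counted by scintillation, in pmol/mg protein/min. Points were run in triplicate, and EC50 came from at least three experiments.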"}, "[6]": {"organism": "Rattus norvegicus", "experiment": "Effect of direct injection into the PVN (paraventricular medial hypothalamus) of rats on feeding behavior and the inhibition of food intake", "type": "functional", "in_short": "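Seven days later they were food-deprived for 24 h with water available. Each rat received a PVN infusion at 1 μL/min of test agent (16 μg) or 5-HT (32 μg) in 0.9% NaCl, or vehicle. Food eaten over 30 min was weighed. Groups were compared by two-tailed t test, and rats with misplaced cannulae were excluded after histology.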"}, "[7]": {"target": "T2, 5-hydroxytryptamine receptor 1B", "experiment": "Inhibition of Forskolin-stimulated adenylate cyclase activity against 5-hydroxytryptamine 1B receptor of rat substantia nigra", "type": "functional", "in_short": "as §1"}, "[8]": {"target": "5-hydroxytryptamine receptor 1D (Cavia porcellus, UniProt Q60484)", "sequence (Q60484 whole entry)": "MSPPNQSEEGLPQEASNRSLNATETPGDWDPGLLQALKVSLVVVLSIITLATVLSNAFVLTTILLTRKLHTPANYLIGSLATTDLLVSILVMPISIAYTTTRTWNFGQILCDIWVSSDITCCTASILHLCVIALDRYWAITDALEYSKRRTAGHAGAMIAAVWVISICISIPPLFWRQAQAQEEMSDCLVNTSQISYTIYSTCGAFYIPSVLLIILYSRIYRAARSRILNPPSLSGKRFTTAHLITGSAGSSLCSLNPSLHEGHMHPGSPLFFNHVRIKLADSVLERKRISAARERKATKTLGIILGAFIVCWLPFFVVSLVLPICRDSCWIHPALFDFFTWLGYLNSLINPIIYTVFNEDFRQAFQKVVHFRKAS", "experiment": "Inhibition of Forskolin-stimulated adenylate cyclase activity against 5-hydroxytryptamine 1D receptor of guinea pig substantia nigra", "in_short": "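Washed membranes from freshly dissected guinea pig substantia nigra, incubated at 30 °C with [α-³²P]ATP plus 3 μM forskolin and varying agonist concentrations. Reaction stopped with 3% SDS. [³²P]cAMP separated from [³²P]ATP on two columns and counted by liquid scintillation, as pmol/mg protein/min. EC50 from at least three experiments, each in triplicate.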"}}}
{"smiles": "Oc1ccc2[nH]cc(C3=CCNCC3)c2c1", "values": [{"measurement": "IC50", "setting": "[1]", "value": 30, "unit": "nM"}, {"measurement": "IC50", "setting": "[2]", "value": 1.2, "unit": "nM"}]}
{"smiles": "N#Cc1ccc2[nH]cc(C3=CCNCC3)c2c1", "values": [{"measurement": "IC50", "setting": "[1]", "value": 32, "unit": "nM"}, {"measurement": "IC50", "setting": "[2]", "value": 0.8, "unit": "nM"}]}
{"smiles": "Fc1ccc2[nH]cc(C3=CCNCC3)c2c1", "values": [{"measurement": "IC50", "setting": "[1]", "value": 65, "unit": "nM"}, {"measurement": "IC50", "setting": "[2]", "value": 1.9, "unit": "nM"}]}
{"smiles": "CN1CCN(c2nc3cc(C(F)(F)F)ccc3n3cccc23)CC1", "values": [{"measurement": "IC50", "setting": "[1]", "value": 19, "unit": "nM"}, {"measurement": "IC50", "setting": "[3]", "value": 6800, "unit": "nM"}, {"measurement": "IC50", "setting": "[2]", "value": 150, "unit": "nM"}]}
{"smiles": "FC(F)(F)c1cccc(N2CCNCC2)c1", "values": [{"measurement": "IC50", "setting": "[1]", "value": 290, "unit": "nM"}, {"measurement": "IC50", "setting": "[3]", "value": 570, "unit": "nM"}, {"measurement": "IC50", "setting": "[2]", "value": 27, "unit": "nM"}]}
{"smiles": "Brc1ccc2[nH]cc(C3=CCNCC3)c2c1", "values": [{"measurement": "IC50", "setting": "[1]", "value": 13, "unit": "nM"}, {"measurement": "IC50", "setting": "[2]", "value": 3.2, "unit": "nM"}]}
{"smiles": "C1=C(c2c[nH]c3ccccc23)CCNC1", "values": [{"measurement": "IC50", "setting": "[1]", "value": 140, "unit": "nM"}, {"measurement": "IC50", "setting": "[4]", "value": 3.7, "unit": "nM"}]}
{"smiles": "FC(F)(F)c1ccc2c(c1)nc(N1CCNCC1)c1cccn12", "values": [{"measurement": "IC50", "setting": "[1]", "value": 37, "unit": "nM"}, {"measurement": "IC50", "setting": "[3]", "value": "> 10000", "unit": "nM"}, {"measurement": "IC50", "setting": "[2]", "value": 21, "unit": "nM"}]}
{"smiles": "Clc1ccc2[nH]cc(C3=CCNCC3)c2c1", "values": [{"measurement": "IC50", "setting": "[1]", "value": 26, "unit": "nM"}, {"measurement": "IC50", "setting": "[2]", "value": 3.3, "unit": "nM"}]}
{"smiles": "O=[N+]([O-])c1ccc2[nH]cc(C3=CCNCC3)c2c1", "values": [{"measurement": "IC50", "setting": "[1]", "value": 36, "unit": "nM"}, {"measurement": "IC50", "setting": "[2]", "value": 3.5, "unit": "nM"}]}
{"smiles": "Oc1ccc2[nH]cc(C3=CCNCC3)c2n1", "values": [{"measurement": "EC50", "setting": "[5]", "value": "> 10000", "unit": "nM"}, {"measurement": "IC50", "setting": "[1]", "value": 3000, "unit": "nM"}, {"measurement": "IC50", "setting": "[3]", "value": "> 10000", "unit": "nM"}, {"measurement": "IC50", "setting": "[2]", "value": 15, "unit": "nM"}, {"measurement": "g/30min", "setting": "[6]", "value": 0.12}, {"measurement": "EC50", "setting": "[7]", "value": 56, "unit": "nM"}]}
{"smiles": "COc1ccc2[nH]cc(C3=CCNCC3)c2c1", "note": "[RU-24969]", "values": [{"measurement": "IC50", "setting": "[2]", "value": 2, "unit": "nM"}]}
{"smiles": "NCCc1c[nH]c2ccc(O)cc12", "note": "[SEROTONIN]", "values": [{"measurement": "EC50", "setting": "[8]", "value": 16, "unit": "nM"}, {"measurement": "g/30min", "setting": "[6]", "value": 1.15}]}
